Assay results reported in ChEMBL document CHEMBL5696442, “Discovery of type II inhibitors of TGFβ-activated kinase 1 (TAK1) and mitogen-activated protein kinase kinase kinase kinase 2 (MAP4K2)” (J Med Chem, 2015).
Activity calls are given as the source filed them. The rule behind the calls is not given here.

Columns and labels:
[1] = biological target: DNA-PK/Ku70/Ku85 (Homo sapiens) (UniProt P78527+P12956+P13010); test: Inhibition of DNAPK ATP labeling site harbouring GHDEREHPFLVKGGEDLRQDQR in human A-375 cells at 5 uM by KiNativ Profiling analysis relative to control; format: cell-based
Procedure, shortened: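 Live A375 melanoma cells were treated with compound at 0.5 or 5 μM, then lysed. Lysates were labeled with a lysine-reactive ATP or ADP-biotin probe. The read-out was protection of each kinase probe-labeling site from labeling, relative to control.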

[2] = biological target: Tyrosine-protein kinase Yes (Homo sapiens) (UniProt P07947); test: Inhibition of YES ACT labeling site in human A-375 cells at 0.5 uM by KiNativ Profiling analysis relative to control; format: cell-based
Chain of Tyrosine-protein kinase Yes (Homo sapiens) (P07947 2-543 limits assumed): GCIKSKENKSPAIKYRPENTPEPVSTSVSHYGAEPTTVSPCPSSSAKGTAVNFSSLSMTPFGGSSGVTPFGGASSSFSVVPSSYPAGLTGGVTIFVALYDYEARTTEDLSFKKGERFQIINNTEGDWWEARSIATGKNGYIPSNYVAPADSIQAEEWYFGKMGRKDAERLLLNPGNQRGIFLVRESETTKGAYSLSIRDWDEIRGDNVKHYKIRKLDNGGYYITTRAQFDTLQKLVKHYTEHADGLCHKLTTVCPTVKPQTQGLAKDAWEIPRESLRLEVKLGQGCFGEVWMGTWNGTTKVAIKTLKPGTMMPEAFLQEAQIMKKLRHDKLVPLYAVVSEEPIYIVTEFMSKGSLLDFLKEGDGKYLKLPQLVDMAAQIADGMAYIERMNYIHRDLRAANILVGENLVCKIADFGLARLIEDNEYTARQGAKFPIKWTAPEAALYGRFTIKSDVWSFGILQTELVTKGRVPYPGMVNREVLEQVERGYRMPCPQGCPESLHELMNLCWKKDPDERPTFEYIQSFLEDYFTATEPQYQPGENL

[3] = biological target: MAP/microtubule affinity-regulating kinase 3 (Homo sapiens) (UniProt P27448); test: Inhibition of MARK3 Lys2 labeling site in human A-375 cells at 0.05 uM by KiNativ Profiling analysis relative to control; format: cell-based
Chain of MAP/microtubule affinity-regulating kinase 3 (Homo sapiens) (P27448 whole entry, looked up): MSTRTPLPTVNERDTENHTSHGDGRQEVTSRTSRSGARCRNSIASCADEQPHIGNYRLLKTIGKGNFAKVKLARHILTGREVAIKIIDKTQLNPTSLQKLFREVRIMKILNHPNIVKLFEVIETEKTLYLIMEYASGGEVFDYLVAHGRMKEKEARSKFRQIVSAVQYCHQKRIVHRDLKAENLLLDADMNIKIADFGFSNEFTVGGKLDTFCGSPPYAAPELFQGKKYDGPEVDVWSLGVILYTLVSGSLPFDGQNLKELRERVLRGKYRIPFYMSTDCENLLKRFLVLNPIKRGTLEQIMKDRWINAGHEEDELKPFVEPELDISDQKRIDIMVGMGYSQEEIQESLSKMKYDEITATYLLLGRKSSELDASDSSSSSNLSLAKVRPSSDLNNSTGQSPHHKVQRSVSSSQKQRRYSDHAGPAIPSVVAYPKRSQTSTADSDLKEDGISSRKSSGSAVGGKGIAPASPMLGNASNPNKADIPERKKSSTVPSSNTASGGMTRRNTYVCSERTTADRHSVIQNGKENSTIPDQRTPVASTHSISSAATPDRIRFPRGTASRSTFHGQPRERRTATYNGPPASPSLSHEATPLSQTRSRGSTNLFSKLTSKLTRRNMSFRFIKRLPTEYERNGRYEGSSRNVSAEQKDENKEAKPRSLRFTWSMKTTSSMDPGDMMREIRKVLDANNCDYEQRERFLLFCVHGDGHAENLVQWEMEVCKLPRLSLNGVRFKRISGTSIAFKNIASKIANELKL

[4] = biological target: T1, Aurora kinase A (Homo sapiens) (UniProt O14965); test: Inhibition of AurA Lys2 labeling site in human A-375 cells at 0.5 uM by KiNativ Profiling analysis relative to control; format: cell-based
T1 sequence (whole entry): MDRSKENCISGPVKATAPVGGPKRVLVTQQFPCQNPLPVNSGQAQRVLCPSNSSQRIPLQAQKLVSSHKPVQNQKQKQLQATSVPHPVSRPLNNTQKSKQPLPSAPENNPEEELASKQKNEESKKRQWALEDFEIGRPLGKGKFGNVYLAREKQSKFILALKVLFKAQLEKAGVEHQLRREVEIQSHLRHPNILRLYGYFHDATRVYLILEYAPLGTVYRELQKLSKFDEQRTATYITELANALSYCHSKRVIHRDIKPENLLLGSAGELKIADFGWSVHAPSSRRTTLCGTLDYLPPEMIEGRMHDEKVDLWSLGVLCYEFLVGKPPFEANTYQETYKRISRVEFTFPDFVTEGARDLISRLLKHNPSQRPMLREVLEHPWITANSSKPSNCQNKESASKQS
Procedure, shortened: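 Intact A375 melanoma cells were treated with compound at 5 or 0.5 μM, then lysed. Lysate kinases were labeled with a lysine-reactive ATP or ADP-biotin probe (KiNativ). Inhibition is read as protection of each kinase labeling site from probe labeling.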

[5] = biological target: TRAF2 and NCK-interacting protein kinase (Homo sapiens) (UniProt Q9UKE5); test: Inhibition of ZC2/TNIK Lys2 labeling site in human A-375 cells at 0.05 uM by KiNativ Profiling analysis relative to control; format: cell-based
Chain of TRAF2 and NCK-interacting protein kinase (Homo sapiens) (Q9UKE5 whole entry, looked up): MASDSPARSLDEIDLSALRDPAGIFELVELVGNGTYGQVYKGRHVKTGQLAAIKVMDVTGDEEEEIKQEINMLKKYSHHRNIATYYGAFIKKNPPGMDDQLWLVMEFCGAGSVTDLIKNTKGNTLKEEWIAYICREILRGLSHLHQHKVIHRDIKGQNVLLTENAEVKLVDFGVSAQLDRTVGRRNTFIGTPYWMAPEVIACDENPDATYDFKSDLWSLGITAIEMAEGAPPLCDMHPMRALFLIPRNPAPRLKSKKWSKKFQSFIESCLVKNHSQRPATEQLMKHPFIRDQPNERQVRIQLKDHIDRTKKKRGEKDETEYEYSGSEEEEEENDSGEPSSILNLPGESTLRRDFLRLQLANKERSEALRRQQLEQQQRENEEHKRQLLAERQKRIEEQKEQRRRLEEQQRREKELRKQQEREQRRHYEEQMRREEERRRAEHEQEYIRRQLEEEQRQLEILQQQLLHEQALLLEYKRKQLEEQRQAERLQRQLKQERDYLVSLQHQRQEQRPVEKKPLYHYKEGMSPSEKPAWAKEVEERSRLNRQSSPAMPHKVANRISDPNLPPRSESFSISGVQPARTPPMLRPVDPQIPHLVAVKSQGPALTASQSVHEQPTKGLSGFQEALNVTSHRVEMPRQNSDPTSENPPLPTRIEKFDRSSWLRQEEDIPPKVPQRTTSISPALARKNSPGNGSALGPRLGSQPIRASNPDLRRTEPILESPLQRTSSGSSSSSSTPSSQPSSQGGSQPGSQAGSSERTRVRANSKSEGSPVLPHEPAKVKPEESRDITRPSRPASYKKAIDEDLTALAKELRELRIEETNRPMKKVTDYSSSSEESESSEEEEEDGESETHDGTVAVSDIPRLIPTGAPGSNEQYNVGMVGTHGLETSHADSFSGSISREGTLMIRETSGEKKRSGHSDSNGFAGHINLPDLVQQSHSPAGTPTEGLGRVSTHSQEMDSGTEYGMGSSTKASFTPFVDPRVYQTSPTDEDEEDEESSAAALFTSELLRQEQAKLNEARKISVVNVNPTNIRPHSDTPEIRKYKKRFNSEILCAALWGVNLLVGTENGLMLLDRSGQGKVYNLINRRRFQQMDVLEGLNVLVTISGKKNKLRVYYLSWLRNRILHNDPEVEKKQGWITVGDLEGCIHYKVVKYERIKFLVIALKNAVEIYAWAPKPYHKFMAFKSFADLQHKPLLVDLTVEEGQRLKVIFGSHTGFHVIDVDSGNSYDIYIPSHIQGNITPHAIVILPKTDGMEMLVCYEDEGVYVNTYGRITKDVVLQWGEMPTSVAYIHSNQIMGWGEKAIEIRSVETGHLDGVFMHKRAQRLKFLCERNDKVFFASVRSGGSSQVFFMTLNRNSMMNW

[6] = biological target: T2, Phosphatidylinositol 5-phosphate 4-kinase type-2 gamma (Homo sapiens) (UniProt Q8TBX8); test: Inhibition of PIP4K2C ATP labeling site harbouring VKELPTLK in human A-375 cells at 0.5 uM by KiNativ Profiling analysis relative to control; format: cell-based
T2 sequence (whole entry): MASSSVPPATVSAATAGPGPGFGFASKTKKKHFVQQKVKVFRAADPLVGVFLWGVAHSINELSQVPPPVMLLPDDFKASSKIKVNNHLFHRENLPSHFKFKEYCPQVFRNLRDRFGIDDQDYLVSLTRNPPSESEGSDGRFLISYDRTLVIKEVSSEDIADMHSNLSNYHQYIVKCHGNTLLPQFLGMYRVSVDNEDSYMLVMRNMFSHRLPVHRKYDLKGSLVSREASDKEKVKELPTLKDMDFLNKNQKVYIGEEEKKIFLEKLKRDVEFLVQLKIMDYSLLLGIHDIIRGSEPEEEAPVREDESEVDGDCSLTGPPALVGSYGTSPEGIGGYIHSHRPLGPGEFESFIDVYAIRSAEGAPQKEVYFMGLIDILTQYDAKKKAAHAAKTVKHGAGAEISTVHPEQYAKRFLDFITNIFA
Procedure, shortened: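 Live A375 melanoma cells were treated with compound at 5 or 0.5 μM, then lysed. Lysates were labeled with a lysine-reactive ATP or ADP-biotin probe. Read-out was the compound's protection of kinase labeling sites from probe labeling (KiNativ).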

[7] = biological target: Serine/threonine-protein kinase Nek7 (Homo sapiens) (UniProt Q8TDX7); test: Inhibition of NEK7 Lys2 labeling site in human A-375 cells at 5 uM by KiNativ Profiling analysis relative to control; format: cell-based
Chain of Serine/threonine-protein kinase Nek7 (Homo sapiens) (Q8TDX7 whole entry, looked up): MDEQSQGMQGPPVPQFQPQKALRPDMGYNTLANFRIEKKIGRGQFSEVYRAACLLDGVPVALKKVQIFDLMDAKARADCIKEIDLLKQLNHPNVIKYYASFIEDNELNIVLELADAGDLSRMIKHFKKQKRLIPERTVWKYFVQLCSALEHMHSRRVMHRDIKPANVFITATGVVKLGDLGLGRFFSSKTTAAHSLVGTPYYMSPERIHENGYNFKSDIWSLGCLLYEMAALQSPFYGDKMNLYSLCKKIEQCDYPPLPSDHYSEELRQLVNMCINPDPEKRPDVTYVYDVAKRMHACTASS

[8] = biological target: Tyrosine-protein kinase Fyn (Homo sapiens) (UniProt P06241); test: Inhibition of FYN ACT labeling site in human A-375 cells at 0.5 uM by KiNativ Profiling analysis relative to control; format: cell-based
Chain of Tyrosine-protein kinase Fyn (Homo sapiens) (P06241 2-537 limits assumed): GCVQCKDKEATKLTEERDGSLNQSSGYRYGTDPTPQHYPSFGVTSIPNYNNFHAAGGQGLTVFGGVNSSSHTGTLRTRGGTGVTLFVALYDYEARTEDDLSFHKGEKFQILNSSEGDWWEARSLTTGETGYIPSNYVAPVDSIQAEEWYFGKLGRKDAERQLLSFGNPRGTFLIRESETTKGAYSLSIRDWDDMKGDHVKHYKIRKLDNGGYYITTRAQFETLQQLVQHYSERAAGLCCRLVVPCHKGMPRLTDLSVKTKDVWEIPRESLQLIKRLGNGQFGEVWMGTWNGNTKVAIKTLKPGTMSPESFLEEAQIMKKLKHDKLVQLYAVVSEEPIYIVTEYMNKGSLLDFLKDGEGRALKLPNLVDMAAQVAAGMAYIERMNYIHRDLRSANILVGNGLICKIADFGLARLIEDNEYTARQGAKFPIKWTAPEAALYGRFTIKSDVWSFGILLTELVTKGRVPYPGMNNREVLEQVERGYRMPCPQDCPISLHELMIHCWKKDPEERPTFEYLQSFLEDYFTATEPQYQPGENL

[9] = biological target: Serine/threonine-protein kinase mTOR (Homo sapiens) (UniProt P42345); test: Inhibition of FRAP ATP labeling site in human Huh-7 cells at 1 uM by KiNativ Profiling analysis relative to control; format: cell-based
[10] = biological target: Tyrosine-protein kinase ABL2 (Homo sapiens, UniProt P42684); test: Inhibition of ARG Lys1 labeling site in human Huh-7 cell lysate at 1 uM by KiNativ Profiling analysis relative to control; format: subcellular
Chain of Tyrosine-protein kinase ABL2 (P42684 whole entry): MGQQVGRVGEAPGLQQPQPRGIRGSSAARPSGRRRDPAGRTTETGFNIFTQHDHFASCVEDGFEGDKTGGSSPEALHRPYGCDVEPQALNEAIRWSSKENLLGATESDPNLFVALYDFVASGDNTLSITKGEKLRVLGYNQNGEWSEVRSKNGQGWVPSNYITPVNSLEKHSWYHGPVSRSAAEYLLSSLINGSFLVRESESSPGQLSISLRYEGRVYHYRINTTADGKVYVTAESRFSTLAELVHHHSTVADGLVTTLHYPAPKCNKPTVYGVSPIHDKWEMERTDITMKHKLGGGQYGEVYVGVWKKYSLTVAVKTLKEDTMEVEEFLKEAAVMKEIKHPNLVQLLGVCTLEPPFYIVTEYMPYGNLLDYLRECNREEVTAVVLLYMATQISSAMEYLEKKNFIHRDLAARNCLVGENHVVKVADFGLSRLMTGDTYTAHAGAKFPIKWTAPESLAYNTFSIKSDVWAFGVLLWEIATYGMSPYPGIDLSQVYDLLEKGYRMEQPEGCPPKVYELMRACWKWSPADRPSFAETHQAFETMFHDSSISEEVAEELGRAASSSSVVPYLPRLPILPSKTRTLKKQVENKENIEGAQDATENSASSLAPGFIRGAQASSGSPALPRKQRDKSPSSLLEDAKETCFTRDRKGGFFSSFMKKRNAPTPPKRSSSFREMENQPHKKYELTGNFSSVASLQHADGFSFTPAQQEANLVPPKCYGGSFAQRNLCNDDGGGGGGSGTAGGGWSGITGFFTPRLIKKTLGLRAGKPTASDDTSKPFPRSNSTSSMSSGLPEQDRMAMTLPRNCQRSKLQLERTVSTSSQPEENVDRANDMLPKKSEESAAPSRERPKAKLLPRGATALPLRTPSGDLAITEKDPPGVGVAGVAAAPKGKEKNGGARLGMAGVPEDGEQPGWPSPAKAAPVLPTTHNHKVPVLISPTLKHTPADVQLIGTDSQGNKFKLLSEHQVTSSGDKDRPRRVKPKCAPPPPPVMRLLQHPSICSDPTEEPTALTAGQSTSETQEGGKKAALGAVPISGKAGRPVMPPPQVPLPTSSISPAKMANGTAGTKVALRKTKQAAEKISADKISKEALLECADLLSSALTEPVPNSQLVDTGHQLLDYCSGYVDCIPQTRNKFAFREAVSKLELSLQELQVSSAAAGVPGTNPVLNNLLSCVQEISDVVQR

Row | SMILES | inhibition [1] | inhibition [2] | inhibition [3] | inhibition [4] | inhibition [5] | inhibition [6] | inhibition [7] | inhibition [8] | inhibition [9] | inhibition [10]
1 | CCN1CCN(Cc2ccc(NC(=O)c3ccc(C)c(/C=C/c4cnc5[nH]ccc5c4OC)c3)cc2C(F)(F)F)CC1 | -4.9% | 72.6% | 11.6% | 0.7% | 19.5% | 9.2% | 3.1% | 72.6% | – | –
2 | CCN1CCN(Cc2ccc(NC(=O)c3ccc(C)c(Oc4ccnc5[nH]ccc45)c3)cc2C(F)(F)F)CC1 | 9.9% | 36.5% | 19.5% | 12% | 32.6% | -1.8% | 6.4% | 36.5% | inactive | –
3 | CNc1cc(Oc2cc(C(=O)Nc3cc(-n4cnc(C)c4)cc(C(F)(F)F)c3)ccc2C)ncn1 | – | – | – | – | – | – | – | – | – | 51.8%
4 | CNc1cc(Oc2cc(C(=O)Nc3cc(N4CCN(C)CC4)cc(C(F)(F)F)c3)ccc2C)ncn1 | – | – | – | – | – | – | – | – | 26.5% | 48.4%
